Source: ChEMBL document CHEMBL4118140, “Synthesis and in vitro evaluation of homoisoflavonoids as potent inhibitors of nitric oxide production in RAW-264.7 cells” (Bioorg Med Chem Lett, 2018)
Active and inactive are the calls of the source. No cut-off for these calls is given here.

How the values were obtained:
RAW264.7 [1] = assay: Antiinflammatory activity in mouse RAW264.7 cells assessed as reduction in LPS-induced NO production at 1 uM after 18 hrs by Griess assay relative to control; type: functional; details: RAW264.7, 18 h
Summary of the method: (§1)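 RAW 264.7 macrophages were stimulated with LPS together with test compound at 0.1, 1, 10, 25, 50 and 100 (six levels), with L-NMMA as the reference inhibitor. NO production was measured and expressed as % of the LPS-only control, with inhibition = 100 − that value. Results are mean ± SEM, n = 3, and IC50 came from the concentration series.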

RAW264.7 [2] = assay: Antiinflammatory activity in mouse RAW264.7 cells assessed as reduction in LPS-induced NO production at 10 uM after 18 hrs by Griess assay relative to control; type: functional; details: RAW264.7, 18 h; summary of the method: as §1
RAW264.7 [3] = assay: Antiinflammatory activity in mouse RAW264.7 cells assessed as reduction in LPS-induced NO production after 18 hrs by Griess assay; type: functional, cell-based; details: RAW264.7, 18 h; summary of the method: as §1
[4] = Cytotoxicity against mouse RAW264.7 cells assessed as cell viability at 1 uM after 24 hrs by CellTiter96 AQueous one solution cell proliferation assay (reference value: 100 +/- 2.4%); type: cell-based; details: read-out: Activity
[5] = Cytotoxicity against mouse RAW264.7 cells assessed as cell viability at 10 uM after 24 hrs by CellTiter96 AQueous one solution cell proliferation assay (reference value: 100 +/- 2.4%); type: cell-based; details: read-out: Activity
[6] = Cytotoxicity against mouse RAW264.7 cells assessed as cell viability at 50 uM after 24 hrs by CellTiter96 AQueous one solution cell proliferation assay (reference value: 100 +/- 2.4%); type: cell-based; details: read-out: Activity
[7] = Cytotoxicity against mouse RAW264.7 cells assessed as cell viability at 100 uM after 24 hrs by CellTiter96 AQueous one solution cell proliferation assay (reference value: 100 +/- 2.4%); type: cell-based; details: read-out: Activity
RAW264.7 [8] = assay: Inhibition of iNOS expression in LPS-stimulated mouse RAW264.7 cells at 10 uM after 18 hrs by Western blot method; type: functional, cell-based
RAW264.7 [9] = assay: Effect on beta-actin expression in LPS-stimulated mouse RAW264.7 cells at 10 uM after 18 hrs by Western blot method; type: cell-based; details: raw264.7, 18 h

| SMILES | inhibition at 1 µM (RAW264.7 [1]) | inhibition at 10 µM (RAW264.7 [2]) | IC50 (RAW264.7 [3]) | viability at 24 h, 1 µM [4] | viability at 24 h, 10 µM [5] | viability at 24 h, 50 µM [6] | viability at 24 h, 100 µM [7] | iNOS expression inhibition (active/inactive) (RAW264.7 [8]) | Activity (RAW264.7 [9]) |
| --- | --- | --- | --- | --- | --- | --- | --- | --- | --- |
| COc1cc(OC)c2c(c1)OC/C(=C\c1ccccc1O)C2=O | 38.5% | 97.2% | 1.26 µM | 108% | 114% | 13.3% | 11.7% | Active | Non-Toxic |
| CNC(=N)NCCC[C@H](N)C(=O)O [TILARGININE] | -12.5% | 14.2% | 16.1 µM |  |  |  |  |  |  |
| COc1cc2c(c(OC)c1OC)C(=O)/C(=C/c1ccccc1O)CO2 | 16.2% | 83% | 2.91 µM | 94.6% | 93.4% | 11.8% | 10.9% | Active | Non-Toxic |
| COc1cc(O)c2c(c1)OCC(Cc1ccccc1O)C2=O (centres undefined) | 2.8% | 38% | 12.4 µM | 97.7% | 81.1% | 34.2% | 12.5% |  |  |
| COc1cc2c(c(O)c1OC)C(=O)C(Cc1ccccc1O)CO2 (racemic) | -11.8% | 34.1% | 12.2 µM | 97.6% | 96.7% | 41.1% | 15.5% |  |  |
| COc1cc(OC)c2c(c1)OCC(Cc1ccccc1O)C2=O (racemic) | -2.8% | 20.5% | 14.2 µM | 98.6% | 165% | 55.2% | 41.3% |  |  |
| COc1cc2c(c(OC)c1OC)C(=O)C(Cc1ccccc1O)CO2 (racemic) | -24.6% | 15.9% | 13.4 µM | 89.6% | 87.2% | 58.7% | 44% |  |  |
| COc1cc(O)c2c(c1)OC/C(=C\c1ccccc1O)C2=O | 21.1% | 92.5% | 2.09 µM | 94% | 97% | 10.7% | 11% | Active | Non-Toxic |
| COc1ccc2c(c1)OC/C(=C\c1ccccc1O)C2=O | 28.4% | 91.4% | 1.75 µM | 102% | 97.7% | 11% | 11.1% | Active | Non-Toxic |
| COc1ccc2c(c1)OCC(Cc1ccccc1O)C2=O (centres undefined) | 9.2% | 19.7% | 14.2 µM | 152% | 118% | 49.4% | 31.5% |  |  |
